The values that follow come from ChEMBL document CHEMBL5523690, “Synergistic effect of tryptamine-urea derivatives to overcome the chromosomally-mediated colistin resistance in Klebsiella pneumoniae” (Bioorg Med Chem, 2024).

By MIC is commonly meant the smallest concentration in the dilution series that meets the test's criterion for growth inhibition.

A value given as a limit tells only on which side of the number the result lay.

Data set [1] deals with Escherichia coli. Briefly: Colistin adjuvant activity against colistin-resistant Escherichia coli A50 assessed as colistin MIC by measuring potentiation fold incubated for 24 hrs under aerobic condition by two fold serial dilution method relative to colistin alone. It is filed as functional.
The subject of data set [2] is Klebsiella pneumoniae. Briefly: Antibacterial activity against chromosomally-mediated resistant Klebsiella pneumoniae BA03057 assessed as inhibition of visible bacterial growth measured after 20 hrs under aerobic condition by two fold serial dilution assay. It is filed as functional.
The subject of data set [3] is Escherichia coli. Briefly: Antibacterial activity against colistin resistant Escherichia coli A50 harboring mcr-1 gene assessed as inhibition of visible bacterial growth measured after 20 hrs under aerobic condition by two fold serial dilution assay. The format is functional.
Data set [4] relates to Escherichia coli. Briefly: Antibacterial activity against colistin resistant Escherichia coli NTCC 13846 harboring mcr-1 gene assessed as inhibition of visible bacterial growth measured after 20 hrs under aerobic condition by two fold serial dilution assay. It is filed as functional.
For data set [5], the system named is Pseudomonas aeruginosa. Briefly: Antibacterial activity against chromosomally-mediated colistin resistant Pseudomonas aeruginosa 15080 assessed as inhibition of visible bacterial growth measured after 20 hrs under aerobic condition by two fold serial dilution assay. The format is functional.
Data set [6] deals with Klebsiella pneumoniae. Briefly: Antibacterial activity against Klebsiella pneumoniae ATCC700603 assessed as inhibition of visible bacterial growth measured after 20 hrs under aerobic condition by two fold serial dilution assay. The format is functional. The essentials:
(§1)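 Broth microdilution following EUCAST. Compound was tested at final well concentrations of 0.25–128 µg/mL against 5.10^5 CFU/mL inoculum, incubated 20 h at 37 °C aerobically. MIC was taken as the lowest concentration with no visible growth. There were three independent experiments per strain.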

In data set [7] the test system is Escherichia coli. Briefly: Antibacterial activity against Escherichia coli ATCC25922 assessed as inhibition of visible bacterial growth measured after 20 hrs under aerobic condition by two fold serial dilution assay. It is filed as functional. A digest of the protocol: as §1
The subject of data set [8] is Escherichia coli. Briefly: Colistin adjuvant activity against colistin-resistant Escherichia coli A50 assessed as antibacterial effect by measuring colistin MIC incubated for 24 hrs under aerobic condition by two fold serial dilution method. It is filed as functional.
Data set [9] deals with Pseudomonas aeruginosa. Briefly: Antibacterial activity against chromosomally-mediated colistin resistant Pseudomonas aeruginosa 1002 assessed as inhibition of visible bacterial growth measured after 20 hrs under aerobic condition by two fold serial dilution assay. The format is functional.
For data set [10], the system named is Klebsiella pneumoniae. Briefly: Colistin adjuvant activity against colistin-resistant Klebsiella pneumoniae BA03057 assessed as colistin MIC by measuring potentiation fold incubated for 24 hrs under aerobic condition by two fold serial dilution method relative to colistin alone. It is filed as functional.
For data set [11], the system named is Klebsiella pneumoniae. Briefly: Synergistic antibacterial activity against Klebsiella pneumoniae BA03057 assessed as fractional inhibitory concentration index incubated for 24 hrs under aerobic condition in presence of colistin by checkerboard assay. It is filed as functional. The essentials:
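Checkerboard against KP BA03057 at 5.10^5 CFU/mL. Colistin was two-fold diluted 0–64 µg/mL across compound two-fold diluted 0–100 µM. Plates were incubated 24 h at 37 °C aerobically and absorbance read at 600 nm. FICI = MIC(compound, combined)/MIC(compound alone) + MIC(colistin, combined)/MIC(colistin alone), with synergy at FICI < 0.5. Plates were run in duplicate.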

For data set [12], the system named is Pseudomonas aeruginosa. Briefly: Antibacterial activity against chromosomally-mediated colistin resistant Pseudomonas aeruginosa 10039 assessed as inhibition of visible bacterial growth measured after 20 hrs under aerobic condition by two fold serial dilution assay. The format is functional.
The test system of data set [13] is Klebsiella pneumoniae. Briefly: Colistin adjuvant activity against colistin-resistant Klebsiella pneumoniae BA03057 assessed as antibacterial effect by measuring colistin MIC incubated for 24 hrs under aerobic condition by two fold serial dilution method. It is filed as functional.
Data set [14] deals with Pseudomonas aeruginosa. Briefly: Antibacterial activity against Pseudomonas aeruginosa ATCC27853 assessed as inhibition of visible bacterial growth measured after 20 hrs under aerobic condition by two fold serial dilution assay. It is filed as functional. A digest of the protocol:
as §1

Data set [15] deals with Erythrocyte. Briefly: Hemolytic activity in sheep RBC assessed as RBC deformation at 800 uM measured after 1 hr by fluorescence microscopic analysis. The format is toxicity, cell-based, Ovis aries. The essentials: (§2)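 PBS-washed sheep erythrocytes were exposed to compound in PBS at 25–800 µM, or 25 µM plus colistin 1 µg/mL. Each reaction held 5% (v/v) RBCs and 5% (v/v) DMSO, incubated 1 h at 37 °C with 100 rpm agitation, then centrifuged at 1000 g, 4 °C. Cell shape was examined by optical microscopy. Triplicates.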

For data set [16], the system named is Erythrocyte. Briefly: Hemolytic activity in sheep RBC assessed as hemolysis at 1600 uM measured after 1 hr by fluorescence microscopic analysis. The format is toxicity, cell-based, Ovis aries.
Data set [17] is described as follows: Hemolytic activity in sheep RBC assessed as survival rate at 25 uM measured after 1 hr in presence of colistin by fluorescence microscopic analysis relative to control. It is filed as toxicity, cell-based, Ovis aries, Erythrocyte. Conditions: sheep red blood cells (erythrocytes), read-out: Survival. The essentials: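 Washed sheep erythrocytes in PBS, 5% (v/v) final with 5% (v/v) DMSO, given 25 µM agent plus colistin 1 µg/mL; 1 h at 37 °C, shaking 100 rpm; Triton X-100 0.5% positive and PBS negative controls; cells spun off at 1000 g, 4 °C; absorbance (750–600 nm) read as % RBC survival; triplicate; shape checked by optical microscopy.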

Data set [18] deals with Erythrocyte. Briefly: Hemolytic activity in sheep RBC assessed as RBC deformation at 25 uM measured after 1 hr in presence of colistin by fluorescence microscopic analysis. The format is toxicity, cell-based, Ovis aries. The essentials:
as §2

In data set [19] the test system is Erythrocyte. Briefly: Hemolytic activity in sheep RBC assessed as hemolysis at 25 uM measured after 1 hr by fluorescence microscopic analysis. The format is toxicity, cell-based, Ovis aries. The essentials: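 Sheep erythrocytes, PBS-washed, were treated at 5% (v/v) with compound (25–800 µM) in 5% (v/v) DMSO for 1 h at 37 °C, shaking at 100 rpm. Controls were 0.5% Triton X-100 (positive) and PBS (negative). After centrifugation at 1000 g, 4 °C, hemolysis was assessed visually and by absorbance (750–600 nm) as percent RBC survival. Triplicate.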

Take `O=C(NCCc1c[nH]c2ccccc12)Nc1cccc(Cl)c1`: the “fold change (FC)” value with Escherichia coli [1] came to 1; in the data set with Klebsiella pneumoniae [10], 0.031. Moreover, the MIC with Klebsiella pneumoniae [2], in the data set on Escherichia coli [3], in the data set on Escherichia coli [4], in the data set on Pseudomonas aeruginosa [5], in the data set with Klebsiella pneumoniae [6] and in the data set with Escherichia coli [7] was above 128 µg/mL throughout. The MIC in the data set with Escherichia coli [8] is 8 µg/mL; with Pseudomonas aeruginosa [9] it was above 128 µg/mL; in the data set on Pseudomonas aeruginosa [12] it was above 128 µg/mL; with Klebsiella pneumoniae [13], 2 µg/mL; in the data set on Pseudomonas aeruginosa [14], above 128 µg/mL. Further, the “fractional inhibitory concentration index (FICI)” value in the data set with Klebsiella pneumoniae [11] came out at 0.062.
As for `O=C(NCCc1c[nH]c2ccccc12)Nc1cccc(F)c1`, the “fold change (FC)” value with Escherichia coli [1] is 0.5. Also, the Activity result in the data set on Erythrocyte [15], in the data set with Erythrocyte [16], with Erythrocyte [18] and in the data set on Erythrocyte [19] was “Non-Toxic” in each case. Moreover, the MIC in the data set with Klebsiella pneumoniae [2], in the data set with Escherichia coli [3], in the data set with Escherichia coli [4], in the data set with Pseudomonas aeruginosa [5], in the data set with Klebsiella pneumoniae [6] and with Escherichia coli [7] was above 128 µg/mL throughout. The MIC in the data set with Escherichia coli [8] is 4 µg/mL; in the data set on Pseudomonas aeruginosa [9] it was above 128 µg/mL; in the data set on Pseudomonas aeruginosa [12], above 128 µg/mL; with Klebsiella pneumoniae [13], 1 µg/mL; with Pseudomonas aeruginosa [14], above 128 µg/mL. For the same compound, the viability at 1 h, 25 µM in data set [17] worked out at 96%. Besides, the “fractional inhibitory concentration index (FICI)” value in the data set with Klebsiella pneumoniae [11] was found to be 0.073.
Take `O=C(NCCc1c[nH]c2ccccc12)Nc1ccc(Cl)cc1`: the results for the “fold change (FC)” value in the data set with Escherichia coli [1] and in the data set with Klebsiella pneumoniae [10] were 0.5 and 0.062, respectively. For the same compound, the MIC in the data set on Klebsiella pneumoniae [2], with Escherichia coli [3], with Escherichia coli [4], with Pseudomonas aeruginosa [5], in the data set with Klebsiella pneumoniae [6] and in the data set on Escherichia coli [7] was above 128 µg/mL in each case. In addition, the MIC in the data set on Escherichia coli [8] was 4 µg/mL; in the data set with Pseudomonas aeruginosa [9] it was above 128 µg/mL; in the data set with Pseudomonas aeruginosa [12], above 128 µg/mL; in the data set on Klebsiella pneumoniae [13] it was 4 µg/mL; in the data set on Pseudomonas aeruginosa [14], above 128 µg/mL. Moreover, the “fractional inhibitory concentration index (FICI)” value in the data set with Klebsiella pneumoniae [11] was found to be 0.276.
Regarding `CCCCCCNC(=O)NCCc1c[nH]c2ccccc12`, the “fold change (FC)” value in the data set on Escherichia coli [1] is 0.5; in the data set with Klebsiella pneumoniae [10] it was 0.031. Also, the minimal inhibitory concentration (MIC) in the data set with Klebsiella pneumoniae [2], in the data set on Escherichia coli [3], in the data set with Escherichia coli [4], with Pseudomonas aeruginosa [5], in the data set with Klebsiella pneumoniae [6] and in the data set with Escherichia coli [7] was above 128 µg/mL each time. For the same compound, the minimum inhibitory concentration (MIC) was 4 µg/mL with Escherichia coli [8]; above 128 µg/mL with Pseudomonas aeruginosa [9]; above 128 µg/mL in the data set with Pseudomonas aeruginosa [12]; 2 µg/mL with Klebsiella pneumoniae [13]; above 128 µg/mL in the data set on Pseudomonas aeruginosa [14]. In addition, in the data set with Klebsiella pneumoniae [11], the “fractional inhibitory concentration index (FICI)” value amounted to 0.143.
Take `O=C(NCCc1c[nH]c2ccccc12)Nc1ccccc1Br`: the “fold change (FC)” value in the data set with Escherichia coli [1] stood at 0.5; in the data set with Klebsiella pneumoniae [10], 0.031. For the same compound, the minimum inhibitory concentration (MIC) in the data set with Klebsiella pneumoniae [2], with Escherichia coli [3], in the data set on Escherichia coli [4], in the data set with Pseudomonas aeruginosa [5], with Klebsiella pneumoniae [6] and in the data set on Escherichia coli [7] was above 128 µg/mL in each case. For the same compound, the minimum inhibitory concentration (MIC) in the data set on Escherichia coli [8] is 4 µg/mL; in the data set on Pseudomonas aeruginosa [9], above 128 µg/mL; with Pseudomonas aeruginosa [12] it was above 128 µg/mL; in the data set on Klebsiella pneumoniae [13] it was 2 µg/mL; in the data set on Pseudomonas aeruginosa [14], above 128 µg/mL. Also, in the data set with Klebsiella pneumoniae [11], the “fractional inhibitory concentration index (FICI)” value is recorded as 0.31.
